{
  "source": "ChEMBL document CHEMBL1141407",
  "about": "“Synthesis and evaluation of 1,2,3-triazole containing analogues of the immunostimulant alpha-GalCer” (2007)",
  "key": {"Mus musculus [1]": {"tested_on": "Mus musculus", "assay": "Elevation of IFN-gamma in C57B/6 mouse at 1 ug, iv", "assay_type": "functional, organism-based", "method_in_brief": "(§1)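 Naive C57BL/6 mice given glycolipid at 1 µg/mouse by intravenous injection; serum IFN-γ and IL-4 measured by ELISA at several time points after dosing. Data are means ± SD of three mice, representative of two separate experiments.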"}, "DN32.D3 [2]": {"tested_on": "DN32.D3", "assay": "Stimulation of IL2 production in DN32.D3 cells after 16 hrs", "assay_type": "functional, cell-based", "settings": "Mus musculus", "method_in_brief": "(§2)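 Rat basophilic leukemia cells transfected with mouse CD1d were pulsed with glycolipid at various concentrations for 4 h, then washed three times with PBS. They were co-cultured with DN32.D3 NKT hybridoma cells (Vα14+) for 16 h, and IL-2 in the supernatant was measured by ELISA. Data are means ± SD of duplicates, representative of two experiments.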"}, "Mus musculus [3]": {"tested_on": "Mus musculus", "assay": "Elevation of IL4 in C57B/6 mouse at 1 ug, iv", "assay_type": "functional, organism-based", "method_in_brief": "as §1"}, "DN32.D3 [4]": {"tested_on": "DN32.D3", "assay": "Stimulation of IL2 production in DN32.D3 cells at 500 ng/mL after 16 hrs", "assay_type": "functional, cell-based", "settings": "Mus musculus", "method_in_brief": "as §2"}, "Splenocyte [5]": {"tested_on": "Splenocyte", "assay": "Stimulation of IL4 secretion from C57BL/6 mouse splenocytes at 125 ng/mL after 72 hrs relative to alphaGalCer", "assay_type": "functional", "method_in_brief": "(§3)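 Splenocytes from naive C57BL/6 mice were cultured with glycolipid at various concentrations for 72 h. IFN-γ and IL-4 in the supernatant were measured by ELISA and expressed as relative activities. Data are means ± SD of duplicates, representative of two experiments; significance by Student's t test.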"}, "Splenocyte [6]": {"tested_on": "Splenocyte", "assay": "Stimulation of IFN-gamma secretion from C57BL/6 mouse splenocytes at 125 ng/mL after 72 hrs", "assay_type": "functional", "method_in_brief": "as §3"}, "Splenocyte [7]": {"tested_on": "Splenocyte", "assay": "Stimulation of IL4 secretion from C57BL/6 mouse splenocytes at 125 ng/mL after 72 hrs", "assay_type": "functional", "method_in_brief": "as §3"}, "Mus musculus [8]": {"tested_on": "Mus musculus", "assay": "Elevation of IL4 in C57B/6 mouse at 1 ug, iv after 2 hrs", "assay_type": "functional, organism-based", "method_in_brief": "as §1"}, "Splenocyte [9]": {"tested_on": "Splenocyte", "assay": "Stimulation of IL4 secretion from C57BL/6 mouse splenocytes at 32 ng/mL after 72 hrs", "assay_type": "functional", "method_in_brief": "as §3"}, "Splenocyte [10]": {"tested_on": "Splenocyte", "assay": "Stimulation of IFN-gamma secretion from C57BL/6 mouse splenocytes at 32 ng/mL after 72 hrs", "assay_type": "functional", "method_in_brief": "as §3"}, "Mus musculus [11]": {"tested_on": "Mus musculus", "assay": "Elevation of IFN-gamma in C57B/6 mouse at 1 ug, iv after 12 hrs", "assay_type": "functional, organism-based", "method_in_brief": "as §1"}, "Splenocyte [12]": {"tested_on": "Splenocyte", "assay": "Stimulation of IFN-gamma secretion from C57BL/6 mouse splenocytes at 125 ng/mL after 72 hrs relative to alphaGalCer", "assay_type": "functional", "method_in_brief": "as §3"}, "Splenocyte [13]": {"tested_on": "Splenocyte", "assay": "Stimulation of IL4 secretion from C57BL/6 mouse splenocytes at 32 ng/mL after 72 hrs relative to alphaGalCer", "assay_type": "functional", "method_in_brief": "as §3"}, "Splenocyte [14]": {"tested_on": "Splenocyte", "assay": "Stimulation of IFN-gamma secretion from C57BL/6 mouse splenocytes at 32 ng/mL after 72 hrs relative to alphaGalCer", "assay_type": "functional", "method_in_brief": "as §3"}, "DN32.D3 [15]": {"tested_on": "DN32.D3", "assay": "Stimulation of IL2 production in DN32.D3 cells at 32 ng/mL after 16 hrs", "assay_type": "functional, cell-based", "settings": "Mus musculus", "method_in_brief": "as §2"}},
  "note": "Activity calls are given as the source filed them. The rule behind the calls is not given here.",
  "data": [
    {"smiles": "CCCCCCCCCCCCCCCCc1cn([C@@H](CO[C@H]2O[C@H](CO)[C@H](O)[C@H](O)[C@H]2O)[C@H](O)[C@H](O)CCCCCCCCCCCCCC)nn1", "values": [
      {"measurement": "Activity", "setting": "Mus musculus [1]", "result": "inactive"},
      {"measurement": "Activity", "setting": "DN32.D3 [2]", "result": "inactive"},
      {"measurement": "Activity", "setting": "Mus musculus [3]", "result": "inactive"}
    ]},
    {"smiles": "CCCCCCCCCCCCCC[C@@H](O)[C@@H](O)[C@H](CO[C@H]1O[C@H](CO)[C@H](O)[C@H](O)[C@H]1O)n1cc(CCCCCC)nn1", "values": [
      {"measurement": "Activity", "setting": "Mus musculus [1]", "result": "inactive"},
      {"measurement": "Activity", "setting": "DN32.D3 [4]", "result": "inactive"},
      {"measurement": "Activity", "setting": "Mus musculus [3]", "result": "inactive"}
    ]},
    {"smiles": "CCCCCCCCCCCCCC[C@@H](O)[C@@H](O)[C@H](CO[C@H]1O[C@H](CO)[C@H](O)[C@H](O)[C@H]1O)n1cc(CCCCCCC)nn1", "values": [
      {"measurement": "Activity", "setting": "Mus musculus [1]", "result": "inactive"},
      {"measurement": "Activity", "setting": "Mus musculus [3]", "result": "inactive"},
      {"measurement": "Activity", "setting": "Splenocyte [5]", "result": "Active"}
    ]},
    {"smiles": "CCCCCCCCCCCCCCCCCCCCCCCCCC(=O)N[C@@H](CO[C@H]1O[C@H](CO)[C@H](O)[C@H](O)[C@H]1O)[C@H](O)[C@H](O)CCCCCCCCCCCCCC", "note": "[RGI-7000]", "values": [
      {"measurement": "Activity", "setting": "Splenocyte [6]", "result": 12.8, "unit": "ng/mL"},
      {"measurement": "Activity", "setting": "Splenocyte [7]", "result": 0.9, "unit": "ng/mL"},
      {"measurement": "Activity", "setting": "Mus musculus [8]", "result": "Active"},
      {"measurement": "Activity", "setting": "Splenocyte [9]", "result": 1.12, "unit": "ng/mL"},
      {"measurement": "Activity", "setting": "Splenocyte [10]", "result": 15.6, "unit": "ng/mL"},
      {"measurement": "Activity", "setting": "Mus musculus [11]", "result": "Active"}
    ]},
    {"smiles": "CCCCCCCCCCCCCCCCCCCCCCCc1cn([C@@H](CO[C@H]2O[C@H](CO)[C@H](O)[C@H](O)[C@H]2O)[C@H](O)[C@H](O)CCCCCCCCCCCCCC)nn1", "values": [
      {"measurement": "Activity", "setting": "Splenocyte [5]", "result": "Active"}
    ]},
    {"smiles": "CCCCCCCCCCCCCCCCCCCCCCCCc1cn([C@@H](CO[C@H]2O[C@H](CO)[C@H](O)[C@H](O)[C@H]2O)[C@H](O)[C@H](O)CCCCCCCCCCCCCC)nn1", "values": [
      {"measurement": "Activity", "setting": "Splenocyte [12]", "result": 11.5, "unit": "ng/mL"},
      {"measurement": "Activity", "setting": "Splenocyte [13]", "result": 1.51, "unit": "ng/mL"},
      {"measurement": "Activity", "setting": "Splenocyte [14]", "result": 4.63, "unit": "ng/mL"},
      {"measurement": "Activity", "setting": "DN32.D3 [15]", "result": "Active"},
      {"measurement": "Activity", "setting": "Splenocyte [5]", "result": 1.09, "unit": "ng/mL"}
    ]}
  ]
}
